This is a sample that favours compounds with a hit; in the whole collection about 12% have one here.
Arbovirus anti: arbovirus infection inhibition; hit rate 0.37% among 200,000; AID 1251; arbovirus infection cell-based antiviral screen; inhibition, % at 10 µM; in the data active = inhibition above about 30%
Rad51 HR inh: Rad51 (human) homologous recombination inhibition; inhibition, % at 10 µM; Q06609; hRad51 DNA strand exchange, fluorescence dequenching; hit rate 0.085% among 200,000;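 active = inhibition above 40% at the single screening dose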;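 also: 0% = DMSO control wells and 100% = blanks with heterologous ssDNA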
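Material: Human Rad51 nucleoprotein filaments preassembled on unlabelled ssDNA | Also added: Labelled 47-mer dsDNA for strand exchange | Dosing: Single dose, 10 µM final compound | Schedule: 30-min compound preincubation and 15-min exchange, both room temperature | Technique: Fluorescence dequenching at 485/520 nm | Measure: Percent inhibition relative to plate controls and blanks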
CHOP inhibitor: blocks CHOP induction under ER stress; CHO-K1 CHOP-promoter luciferase, tunicamycin-induced, 15-18 h; inhibition, % at 10 µM; hit rate 3.8% among 220,000;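 active = compounds that reduced the stress-induced luciferase reporter signal by more than about 70% of percent inhibition, limit read from the data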;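 also: 0% = tunicamycin plus vehicle and 100% = wells without tunicamycin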
Wee1 stabilizer: inhibitors of human Wee1 degradation; P30291; HeLa Luc-Wee1K328M stability, luciferase luminescence; 100% = proteasome inhibitor MG132 effect; reporter increase, % at 5 µM; hit rate 1.2% among 220,000;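 active = activation above the mean of all tested compounds plus 3 SD, set per screening run, cut at about 8.8% in these data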;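 also: cells exposed to compound for 20 h before luminescence read; 0% = DMSO alone and 100% = MG132 at 30 µM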
Target sequence (P30291 whole entry K328M): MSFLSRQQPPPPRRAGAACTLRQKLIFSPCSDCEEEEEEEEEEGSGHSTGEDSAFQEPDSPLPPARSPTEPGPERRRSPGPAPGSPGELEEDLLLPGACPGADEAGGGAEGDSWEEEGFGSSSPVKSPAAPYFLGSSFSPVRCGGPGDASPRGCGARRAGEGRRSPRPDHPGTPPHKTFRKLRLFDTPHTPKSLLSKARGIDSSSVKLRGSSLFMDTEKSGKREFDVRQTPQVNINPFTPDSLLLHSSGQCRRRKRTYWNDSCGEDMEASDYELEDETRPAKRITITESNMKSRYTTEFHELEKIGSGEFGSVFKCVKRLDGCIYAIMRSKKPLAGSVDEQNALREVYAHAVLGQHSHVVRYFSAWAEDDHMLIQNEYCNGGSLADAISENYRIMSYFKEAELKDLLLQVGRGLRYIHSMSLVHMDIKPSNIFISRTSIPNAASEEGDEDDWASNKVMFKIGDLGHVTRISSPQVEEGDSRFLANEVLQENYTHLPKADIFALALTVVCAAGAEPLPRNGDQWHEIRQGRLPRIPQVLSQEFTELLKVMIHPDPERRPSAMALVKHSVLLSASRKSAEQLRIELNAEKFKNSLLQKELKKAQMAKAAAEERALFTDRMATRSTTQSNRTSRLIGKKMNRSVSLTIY
PKD1 kinase inh: PKD1 (human) kinase inhibition; PKD1 kinase fluorescence polarization assay; hit rate 0.056% among 200,000; inhibition, % (test concentration not listed); Q15139
Lmaj promast: inhibitors of Leishmania major promastigote growth | hit rate 9% among 200,000 | Leishmania major promastigotes, resazurin fluorescence viability | inhibition, % at 10 µM;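 also: promastigotes grown with compound for 44 hours at 28 °C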
The depositor's hits bear a star. Rule as the data show it, unless noted: active = inhibition above about 50%; inactive = the rest.

Screening CCOC(=O)C1(Cc2cccc(OC)c2)CCN(C/C=C/c2ccccc2)CC1 returned Arbovirus anti 20.6, Rad51 HR inh -1.7, CHOP inhibitor 49.6, Wee1 stabilizer 8.6, PKD1 kinase inh 0.2 and Lmaj promast 79.9*.
`O=C(O)/C=C\C(=O)NCc1cccnc1` gave Arbovirus anti 5.7, CHOP inhibitor 37.7, Wee1 stabilizer -1.2, PKD1 kinase inh -2.6 and Lmaj promast -5.7.
For O=C(Nc1nc2ccccc2s1)c1ccc(N2CCCCC2)c([N+](=O)[O-])c1 the results were Arbovirus anti 37.7*, Rad51 HR inh -2.4, CHOP inhibitor 79.4*, Wee1 stabilizer 3.0, PKD1 kinase inh -7.5 and Lmaj promast 36.6.
For CC1CC(C)CN(C(=O)CNS(=O)(=O)c2ccc(Br)s2)C1 (configuration not stated) the results were Arbovirus anti -2.5, Rad51 HR inh 3.7, CHOP inhibitor 32.5, Wee1 stabilizer -0.9, PKD1 kinase inh -2.3 and Lmaj promast -3.7.
For COc1ccnc(Oc2ccccc2)c1C(N)=O the results were Arbovirus anti 4.9, Rad51 HR inh 21.0, CHOP inhibitor 3.1, Wee1 stabilizer -2.5, PKD1 kinase inh 1.9 and Lmaj promast -3.3.
`NC(=O)CC(NC(=O)Cc1ccc(Br)cc1)c1ccc(NCCc2ccccc2F)c([N+](=O)[O-])c1` (configuration not stated) gave Rad51 HR inh -3.1 and CHOP inhibitor 8.7.
For COc1ccc(C(C)=O)cc1CSc1nc2ccccc2c(=O)n1-c1cccc(C)c1 the results were Arbovirus anti -32.4, CHOP inhibitor 12.1, Wee1 stabilizer 3.7, PKD1 kinase inh -5.4 and Lmaj promast 18.0.
For CCOC(=O)COc1cccc2c(=O)n(CC(=O)NCc3ccc4c(c3)OCO4)ccc12 the results were Arbovirus anti -6.6, Rad51 HR inh -4.2, Wee1 stabilizer 9.6*, PKD1 kinase inh -4.4 and Lmaj promast -5.2.
Screening COc1cnc(-c2ccccn2)nc1Oc1cccc(Cl)c1 returned Arbovirus anti -13.8, Rad51 HR inh -0.7, CHOP inhibitor -5.8, Wee1 stabilizer -3.0, PKD1 kinase inh -4.7 and Lmaj promast 100.3*.
Screening O=C(O)CC(NNC(=O)c1ccccc1)C(=O)Nc1cccc([N+](=O)[O-])c1 (configuration not stated) returned Rad51 HR inh 4.2, CHOP inhibitor -17.2 and Wee1 stabilizer -2.4.
`O=C1NCCCC2c3c(cc(Br)c(O)c3Br)OC12N1CCOCC1` (configuration not stated) gave Arbovirus anti 1.9, Rad51 HR inh 2.6, CHOP inhibitor -3.5, Wee1 stabilizer 8.4, PKD1 kinase inh -7.3 and Lmaj promast -0.3.
`CCN(CC)c1ccc2c(Cl)cc(=O)oc2c1` gave Arbovirus anti -4.2, Rad51 HR inh 1.0, CHOP inhibitor 93.8*, Wee1 stabilizer 2.8, PKD1 kinase inh 4.5 and Lmaj promast -2.3.
`O=C(CCc1ccc(S(=O)(=O)NC2CCCCC2)cc1)NCc1cccnc1` gave Arbovirus anti 3.7, Rad51 HR inh -10.2, CHOP inhibitor -16.0, Wee1 stabilizer -1.0, PKD1 kinase inh -1.7 and Lmaj promast 14.1.
Screening CCN1CCN(CCNC(=O)CSCc2nc(-c3ccc(OC)c(OC)c3)oc2C)CC1 returned Arbovirus anti 5.5, Rad51 HR inh -2.5, CHOP inhibitor -24.3, Wee1 stabilizer -2.1, PKD1 kinase inh -4.0 and Lmaj promast 87.6*.
Screening CCC(C)(C)n1nnnc1CN1CCC(O)(c2cccc(C(F)(F)F)c2)CC1 returned Arbovirus anti 2.4, Rad51 HR inh -1.6, CHOP inhibitor 20.8, Wee1 stabilizer -1.4, PKD1 kinase inh 3.0 and Lmaj promast -4.0.
For COc1cccc(CN2CCN(Cc3cccc4c3OCO4)CC2CCO)c1 (configuration not stated) the results were Arbovirus anti -2.9, Rad51 HR inh -107.9, CHOP inhibitor 7.5, Wee1 stabilizer -1.6, PKD1 kinase inh 6.5 and Lmaj promast 8.4.
Screening CCOC(=O)C1CCCN(C(=S)Nc2ccc(OC)cc2)C1 (configuration not stated) returned Arbovirus anti 9.5, Rad51 HR inh 2.9, CHOP inhibitor 10.5, Wee1 stabilizer -3.5, PKD1 kinase inh -7.7 and Lmaj promast -1.8.
Screening Cc1ccc2c(c1)[nH]c1c(N3CCN(Cc4ccccc4)CC3)ncnc12 returned Arbovirus anti -18.8, Rad51 HR inh 0.2, Wee1 stabilizer 3.1, PKD1 kinase inh 3.2 and Lmaj promast 96.7*.
Screening O=[N+]([O-])c1cccc(-c2nc(-c3ccccc3)c(-c3cccs3)[nH]2)c1 returned Arbovirus anti -0.2, Rad51 HR inh 2.0, CHOP inhibitor 64.1, Wee1 stabilizer 0.2, PKD1 kinase inh 2.1 and Lmaj promast 13.7.
For Cc1ccc(CN2CCC(C(=O)NCCC(C)C)CC2)o1 the results were Arbovirus anti -10.4, Rad51 HR inh 1.8, CHOP inhibitor 15.6, Wee1 stabilizer -0.6, PKD1 kinase inh 13.3 and Lmaj promast 60.2*.
CCCCC(=O)NC(c1ccc(OC)c(OC)c1)c1c(O)ccc2ccccc12 (configuration not stated) was read as Arbovirus anti -9.8, Rad51 HR inh -8.1, CHOP inhibitor 24.7, Wee1 stabilizer -1.7, PKD1 kinase inh 7.0 and Lmaj promast 100.0*.
For CCC(=O)N1CCc2cc(S(=O)(=O)NCCC(=O)N3CCN(Cc4ccccc4)CC3)ccc21 the results were Arbovirus anti 6.4, Rad51 HR inh -0.3, CHOP inhibitor -14.7, Wee1 stabilizer 3.6, PKD1 kinase inh -6.4 and Lmaj promast 0.9.
c1cnc2ccc(C(c3nnnn3C3CCCCC3)N3CCN(C4CCCCC4)CC3)cc2c1 (configuration not stated) was read as Rad51 HR inh -4.0, Wee1 stabilizer 0.6, PKD1 kinase inh -7.0 and Lmaj promast 98.8*.
COc1ccc(C(=O)/C=C/c2ccc(O)cc2)cc1 was read as Arbovirus anti -3.4, Rad51 HR inh -8.5, CHOP inhibitor -37.2, Wee1 stabilizer -0.7, PKD1 kinase inh 5.9 and Lmaj promast 10.7.
Screening NC(=O)c1oc2ccccc2c1NC(=O)C1COc2ccccc2O1 (configuration not stated) returned Arbovirus anti -0.1, Rad51 HR inh 1.7, CHOP inhibitor -5.0, Wee1 stabilizer -3.8, PKD1 kinase inh 2.5 and Lmaj promast -6.4.
Screening Cc1nn(-c2ccccc2)c(N2CCCC2)c1/C=N/NC(=O)c1cccc(S(=O)(=O)Nc2ccc(Cl)cc2)c1 returned Arbovirus anti -14.1, Rad51 HR inh -4.2, CHOP inhibitor 48.3, Wee1 stabilizer -1.4, PKD1 kinase inh 2.7 and Lmaj promast 52.4*.
Screening COc1ccc(Oc2nc(-c3ccccn3)ncc2OC)cc1 returned Arbovirus anti -2.2, Rad51 HR inh -6.6, CHOP inhibitor -66.2, Wee1 stabilizer 1.3, PKD1 kinase inh 0.2 and Lmaj promast 16.5.
Screening Cc1ccc(S(=O)(=O)N(C)C)cc1NC(=O)COC(=O)c1ccc2c(c1)OCCO2 returned Arbovirus anti 3.4, CHOP inhibitor 4.0, Wee1 stabilizer 0.3, PKD1 kinase inh 5.0 and Lmaj promast 1.3.
Screening O=C(NCc1ccccc1)c1cc[n+](CC(=O)c2cccs2)cc1 returned CHOP inhibitor 1.2 and Wee1 stabilizer -0.3.

Screening data from PubChem BioAssay.
